We go through one compound from paper PMC6945491 (Biomaterials, 2019).

Data set [1] relates to HIV-1ADA. As to the kind of experiment: EC50 by HIV-1 RT activity in infected MDM. It is filed as cell-based. Conditions: Human immunodeficiency virus 1, 240 h, read-out: EC50 (RT activity). The gist of the method: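 Human MDM (80,000 cells/well) pretreated 60 min with test compound or parent drug. Infected with HIV-1ADA at MOI 0.1 for 4 h, then cultured 10 days at the same drug concentration with half-medium changes every other day. Supernatant RT activity measured on day 10. EC50 fitted by sigmoidal 4-point logarithmic regression; triplicate.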

The next data set relates to HIV-1NL4–3-eGFP. As to the kind of experiment: EC50 by HIV-1 RT activity in infected CEM-CD4+ T cells. The conditions noted are these: Human immunodeficiency virus 1, T-cell, 240 h, read-out: EC50 (RT activity). Type of data set: cell-based.
A further data set deals with MDM. As to the kind of experiment: Drug uptake and 3TC-TP formation in MDM. It is filed as cell-based, human. Conditions: 100 μM, over 24 h. In a few lines:
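Human monocytes differentiated 7–10 days in DMEM with 10% heat-inactivated pooled human serum and 1,000 U/ml M-CSF at 37°C, 5% CO2. MDM exposed to 100 μM nanoformulated prodrug or parent drug. At sampling, cells washed twice in PBS, scraped, counted and pelleted. Pellets extracted in methanol with sonication, then drug measured by LC-MS/MS. 3TC-TP quantified by an established protocol. Triplicate.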

The subject of data set [2] is HIV-1ADA. Briefly: Long-term antiretroviral efficacy in MDM. It is filed as cell-based. Conditions: 8 h 100 μM, HIV-1ADA challenge. The gist of the method:
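MDM loaded 8 h with 100 μM test compound or parent drug, washed with PBS and kept drug-free with half-medium exchanges every other day. Challenged with HIV-1ADA (MOI 0.1) at days 1–30 after loading, then virus medium replaced. Ten days later medium RT activity was expressed as % of infected untreated cells. Cells fixed in 4% paraformaldehyde and HIV-1 p24 immunostained.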

Data set [3] in a line: Pharmacokinetics and biodistribution in rats. The conditions noted are these: single IM 75 mg/kg, after one day, limit of quantitation, data not shown.

Where only a bound is given, the exact number is not on record here.

Consider `Nc1ccn([C@H]2CS[C@@H](CO)O2)c(=O)n1` [3TC, 2’,3’-Dideoxy-3’-Thiacytidine], for which the 50% effective concentration (EC50) worked out at 19.4 nM in the data set on HIV-1ADA [1] and 35.4 nM in the data set on HIV-1NL4–3-eGFP. For the same compound, the intracellular drug concentration in the data set with MDM was < 0.5 μg/10^6 cells. The “time of viral breakthrough after treatment” value in the data set with HIV-1ADA [2] was “within one day”. Besides, the “drug levels in plasma and tissues” value in data set [3] is ≤ 0.05 ng/mL.

For orientation: EC50 means the midpoint of the concentration-response curve.
